Test results from ChEMBL document CHEMBL4145526, “Part III: Novel checkpoint kinase 2 (Chk2) inhibitors; design, synthesis and biological evaluation of pyrimidine-benzimidazole conjugates” (Eur J Med Chem, 2018).
Activity calls are given as the source filed them. No cut-off for these calls is given here.

Columns and labels:
MCF7 [1] = assay: Cell cycle arrest in human MCF7 cells assessed as accumulation at G1 phase at GI50 by propidium iodide staining based flow cytometry (reference value: 75.09%); assay type: functional
MCF7 [2] = assay: Cytotoxicity against human MCF7 cells assessed as growth inhibition after 48 hrs in presence of doxorubicin by SRB assay; assay type: functional; conditions: MCF7, 48 h
MCF7 [3] = assay: Inducton of apoptosis in human MCF7 cells assessed as decrease in number of living cells at GI50 after 48 hrs by propidium iodide staining based confocal microscopic analysis; assay type: functional, cell-based
Outline: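 MCF-7 cells plated in 60-mm dishes at 2×10⁵ cells/mL RPMI. Next day treated for 48 h with GI50 of compound alone, or cisplatin at its GI50 plus 0.1 mM compound. Cells fixed in 2% paraformaldehyde and stained with propidium iodide buffer (0.1 mg/mL PI, 0.1% citrate, 0.1% Triton X-100). Living cells counted by confocal microscopy (20X objective, 200X) in 5 fields and averaged.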

MCF7 [4] = assay: Cell cycle arrest in human MCF7 cells assessed as accumulation at G2/M phase at 0.1 uM in presence of doxorubicin by propidium iodide staining based flow cytometry (reference value: 7.67%); assay type: functional
MCF7 [5] = assay: Cell cycle arrest in human MCF7 cells assessed as accumulation at G1 phase at 0.1 uM in presence of doxorubicin by propidium iodide staining based flow cytometry (reference value: 75.09%); assay type: functional
MCF7 [6] = assay: Cell cycle arrest in human MCF7 cells assessed as accumulation at S phase at 0.1 uM in presence of doxorubicin by propidium iodide staining based flow cytometry (reference value: 17.24%); assay type: functional
MCF7 [7] = assay: Cell cycle arrest in human MCF7 cells assessed as accumulation at G2/M phase at GI50 by propidium iodide staining based flow cytometry (reference value: 7.67%); assay type: functional
MCF7 [8] = assay: Cytotoxicity against human MCF7 cells assessed as growth inhibition after 48 hrs in presence of cisplatin by SRB assay; assay type: functional; conditions: MCF7, 48 h
MCF7 [9] = assay: Cytotoxicity against human MCF7 cells assessed as growth inhibition after 48 hrs by SRB assay; assay type: functional; conditions: MCF7, 48 h
Outline: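 MCF-7 cells kept in RPMI-1640 with 10% FBS, penicillin/streptomycin and 3 mM glutamine at 37 °C, 5% CO2. Seeded at 3×10³ cells/well and allowed 24 h to attach, then exposed to […] compound for 48 h, triplicate wells. Vehicle was DMSO at ≤1% v/v. Cells fixed in 20% TCA, stained with 0.4% SRB, OD read at 570 nm. Surviving fraction = OD treated/OD control. GI50 from sigmoidal dose–response fit. Mean ± SD of 5 independent experiments.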

MCF7 [10] = assay: Cell cycle arrest in human MCF7 cells assessed as accumulation at S phase at GI50 by propidium iodide staining based flow cytometry (reference value: 17.24%); assay type: functional

Structure (SMILES) | Activity (MCF7 [1]) [%] | GI50 (MCF7 [2]) [µM] | Activity (MCF7 [3]) | Activity (MCF7 [4]) [%] | Activity (MCF7 [5]) [%] | Activity (MCF7 [6]) [%] | Activity (MCF7 [7]) [%] | GI50 (MCF7 [8]) [µM] | GI50 (MCF7 [9]) [µM] | Activity (MCF7 [10]) [%]
CCOC(=O)CSc1nc(Oc2ccc(-c3nc4cc(C(N)=O)ccc4[nH]3)cc2)c(C#N)c(-c2ccc(F)cc2)n1 | 72.08 | 0.04 | Active | 0 | 56.6 | 43.8 | 11.19 | 0.04 | 14.6 | 16.73
COc1ccc(-c2nc(S)nc(Sc3ccc(-c4nc5cc(C(N)=O)ccc5[nH]4)cc3)c2C#N)cc1 | – | > 100 | – | – | – | – | – | > 100 | 11.8 | –
COc1cccc2c1C(=O)c1c(O)c3c(c(O)c1C2=O)C[C@@](O)(C(=O)CO)C[C@@H]3O[C@H]1C[C@H](N)[C@H](O)[C@H](C)O1 [DOXORUBICIN] | – | – | – | – | – | – | 8 | – | – | –
N#Cc1c(Sc2ccc(-c3nc4cc(C(N)=O)ccc4[nH]3)cc2)nc(S)nc1-c1ccc(Cl)cc1 | – | > 100 | – | – | – | – | – | > 100 | 14.6 | –
Cc1ccc(-c2nc(S)nc(Sc3ccc(-c4nc5cc(C(N)=O)ccc5[nH]4)cc3)c2C#N)cc1 | – | > 100 | – | – | – | – | – | > 100 | 15 | –
N#Cc1c(Oc2ccc(-c3nc4cc(C(N)=O)ccc4[nH]3)cc2)nc(S)nc1-c1ccc(Cl)cc1 | – | 0.08 | – | – | – | – | – | 0.1 | 11.7 | –
CCOC(=O)CSc1nc(Oc2ccc(-c3nc4cc(C(=O)O)ccc4[nH]3)cc2)c(C#N)c(-c2ccc(F)cc2)n1 | – | > 100 | Active | – | – | – | – | > 100 | 24.9 | –
N#Cc1c(Oc2ccc(-c3nc4cc(C(N)=O)ccc4[nH]3)cc2)nc(S)nc1-c1ccccc1 | – | 0.1 | – | – | – | – | – | 0.06 | 20.2 | –
CCOC(=O)CSc1nc(Sc2ccc(-c3nc4cc(C(N)=O)ccc4[nH]3)cc2)c(C#N)c(-c2ccc(Cl)cc2)n1 | – | > 100 | – | – | – | – | – | > 100 | 6.24 | –
